Experimental data collected from several papers.
Protocols differ between the studies behind these lines.
Observed: cell growth or viability

| SMILES | cell line | assay | setting | quantity | result |
| --- | --- | --- | --- | --- | --- |
| COc1ccc(NC(=O)Nc2cccc(-c3cn(Cc4ccc(Br)cc4)nn3)c2)cc1 | MCF7 | CCK-8 | 50 µM, 72 h | viability | 98.4% |
| COc1ccc2/c(=N/c3ccccc3NC(=O)[C@@H](N)C(C)(C)C)cc(-c3ccc4c(c3)OCCO4)oc2c1 | MCF7 | CCK-8 | 1 µM | inhibition | 8.1% |
| CN(C)CCNC(=O)c1ccc(-c2nc3ccc4[nH]ncc4c3c3c2CCCCC3)c(F)c1 | NOMO-1 |  | 72 h | GI50 | 1330 nM |
| O=C(Nc1ccc(Cl)cc1)Nc1ccc(-c2cn(Cc3cccc(Cl)c3)nn2)cc1 | MCF7 | CCK-8 | 50 µM, 72 h | viability | 98.2% |
| Cc1ccccc1Cn1cc(-c2cccc(NC(=O)Nc3ccc(F)cc3)c2)nn1 | MCF7 | CCK-8 | 50 µM, 48 h | viability | 100% |
| COc1ccc2oc(-c3ccc4nc(N)oc4c3)c/c(=N\c3ccccc3NC(=O)CCN)c2c1 | MCF7 | CCK-8 | 1 µM | inhibition | 15% |
| O=C(Nc1ccc(Cl)cc1)Nc1cccc(-c2cn(Cc3cccc(Br)c3)nn2)c1 | MCF7 | CCK-8 | 50 µM, 48 h | viability | 85.3% |
| O=C(Nc1ccc(Cl)cc1)Nc1cccc(-c2cn(Cc3cccc(Cl)c3)nn2)c1 | MCF7 | CCK-8 | 50 µM, 72 h | viability | 70.5% |
| Cc1n[nH]c2ccc3nc(-c4ccc(C(=O)NCCN(C)C)cc4)c4c(c3c12)CCCCC4 | NOMO-1 |  | 72 h | GI50 | 3080 nM |
| COc1ccc(NC(=O)Nc2cccc(-c3cn(Cc4ccccc4C)nn3)c2)cc1 | MCF7 | CCK-8 | 50 µM, 72 h | viability | 72.3% |
| COc1ccc2/c(=N/c3ccccc3NC(=O)CN)cc(-c3ccc4c(c3)OCCO4)oc2c1 | MCF7 | CCK-8 | 1 µM | inhibition | 9.77% |
| O=C(NCc1cn(Cc2ccc(Br)cc2)nn1)Nc1ccc(Cl)cc1 | MCF7 | CCK-8 | 50 µM, 72 h | viability | 91.2% |
| Cc1n[nH]c2ccc3nc(-c4ccc(C(=O)NCCN(C)C)cc4F)c4c(c3c12)CCCC4 | NOMO-1 |  | 72 h | GI50 | 292 nM |
| COc1ccc(NC(=O)Nc2ccc(-c3cn(Cc4ccc(Cl)cc4)nn3)cc2)cc1 | MCF7 | CCK-8 | 50 µM, 72 h | viability | 99% |
| O=C(NCc1cn(Cc2ccc(Cl)cc2)nn1)Nc1ccccc1Br | MCF7 | CCK-8 | 50 µM, 72 h | viability | 88.6% |
| COc1ccc(NC(=O)Nc2ccc(-c3cn(Cc4ccc(Br)cc4)nn3)cc2)cc1 | MCF7 | CCK-8 | 50 µM, 48 h | viability | 98.4% |
| O=C(Nc1ccccc1/N=c1\cc(-c2ccc3c(c2)OCO3)oc2ccccc12)N1CCOCC1 | MCF7 | CCK-8 | 1 µM | inhibition | 12.9% |
| O=C(Nc1ccc(Cl)cc1)Nc1ccc(-c2cn(Cc3ccc(Cl)cc3)nn2)cc1 | MCF7 | CCK-8 | 50 µM, 72 h | viability | 98% |
| NCCC(=O)Nc1ccccc1/N=c1\cc(-c2ccc3c(c2)OCO3)oc2ccccc12 | MCF7 | CCK-8 | 1 µM | inhibition | -5.6% |
| COc1ccc(NC(=O)Nc2ccc(-c3cn(Cc4ccc(C)cc4)nn3)cc2)cc1 | MCF7 | CCK-8 | 50 µM, 48 h | viability | 81.1% |
| O=C(C[C@@H](C(F)F)n1ccc(F)n1)N1CCC(O)(Cn2cnc3c(cnn3-c3ccc(F)cc3)c2=O)CC1 | CAPAN-1 | SRB | 9.145 nM, 5 days | viability | 94.6% |
| NCCC(=O)Nc1ccccc1/N=c1\cc(-c2ccc3nc(N)oc3c2)oc2ccccc12 | MCF7 | CCK-8 | 1 µM | inhibition | 46% |
| CN(C)CCNC(=O)c1ccc(-c2nc3ccc4[nH]ncc4c3c3c2CCCC3)c(F)c1 | NOMO-1 |  | 72 h | GI50 | 3080 nM |
| O=C(Nc1ccccc1/N=c1\cc(-c2ccc3c(c2)OCCO3)oc2cc(F)ccc12)N1CCOCC1 | MCF7 | CCK-8 | 1 µM | inhibition | 16.7% |
| O=C(Nc1ccc(-c2cn(Cc3ccc(Br)cc3)nn2)cc1)Nc1ccccc1Br | MCF7 | CCK-8 | 50 µM, 72 h | viability | 103% |
| C[C@H](Nc1ccc2c(c1)OCCn1cc(N3C(=O)OC[C@H]3C(F)F)nc1-2)C(N)=O | HCC1954 | ATP luminescence | 5 days | EC50 | 155 nM |
| C[C@H](N)C(=O)Nc1ccccc1/N=c1\cc(-c2ccc3c(c2)OCCO3)oc2cc(F)ccc12 | MCF7 | CCK-8 | 1 µM | inhibition | 3.33% |
| Cc1n[nH]c2ccc3nc(-c4ccc(C(=O)NCCN(C)C)cc4F)c4c(c3c12)CCCCC4 | NOMO-1 |  | 72 h | GI50 | 2730 nM |
